The test system of experiment [1] is T47D. Briefly: Cytotoxicity against human T47D cells incubated from day 2 to day 4 by CCK8 assay. The experiment is classed as functional, cell-based. Put shortly:
(§1)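 Cells seeded at 2~4 × 10^4 per well and grown overnight in medium with 10% FBS at 37 °C, 5% CO2. Day 2: FBS starvation 4 h, then medium with graded compound concentrations. Day 4: CCK-8 added for 4 h more, absorbance read at 450 nm. IC50 from four-parameter logistic fit. Mean ± S.D. of three experiments run in triplicate.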
For orientation: Tetrazolium dyes change colour on reduction, which living cells bring about.

The target of experiment [2] is T1, DNA topoisomerase 1 (Homo sapiens) (UniProt P11387).
T1 sequence (whole entry): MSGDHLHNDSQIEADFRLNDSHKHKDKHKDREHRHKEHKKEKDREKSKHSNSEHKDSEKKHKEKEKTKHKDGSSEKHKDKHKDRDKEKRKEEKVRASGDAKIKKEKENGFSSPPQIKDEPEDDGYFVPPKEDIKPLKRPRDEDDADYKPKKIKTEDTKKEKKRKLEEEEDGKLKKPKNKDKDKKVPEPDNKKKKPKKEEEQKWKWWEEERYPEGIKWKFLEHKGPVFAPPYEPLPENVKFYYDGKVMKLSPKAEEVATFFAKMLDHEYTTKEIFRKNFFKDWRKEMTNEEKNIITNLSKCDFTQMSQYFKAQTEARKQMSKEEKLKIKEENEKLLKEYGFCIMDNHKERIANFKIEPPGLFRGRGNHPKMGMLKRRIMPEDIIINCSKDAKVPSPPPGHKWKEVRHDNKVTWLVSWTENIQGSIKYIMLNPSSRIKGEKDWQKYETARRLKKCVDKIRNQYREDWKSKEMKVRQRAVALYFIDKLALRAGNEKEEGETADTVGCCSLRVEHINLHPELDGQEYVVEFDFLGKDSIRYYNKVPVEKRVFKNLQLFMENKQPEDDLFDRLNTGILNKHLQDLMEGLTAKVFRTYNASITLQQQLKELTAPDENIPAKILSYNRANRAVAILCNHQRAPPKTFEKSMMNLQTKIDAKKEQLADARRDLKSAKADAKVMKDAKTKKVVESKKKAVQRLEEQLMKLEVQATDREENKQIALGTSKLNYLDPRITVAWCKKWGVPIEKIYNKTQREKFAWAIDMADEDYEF
Briefly: Inhibition of human recombinant DNA topoisomerse 1 using pBR322 as substrate assessed as inhibition of conversion of supercoiled pBR322 to relaxed form at 100 uM after 30 mins by ethidium bromide staining-based electrophoresis analysis. Put shortly: (§2)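 Relaxation of supercoiled pBR322 (100 ng) by 1 unit recombinant human topo I. Run at 37 °C for 30 min in 10 mM Tris-HCl pH 7.9, 150 mM NaCl, 0.1% BSA, 1 mM spermidine, 5% glycerol. Compounds from 20 mM DMSO stocks. Stopped with sarcosyl, then 1% agarose gel at 15 V for 7 h in TAE. Ethidium bromide stain, UV imaging, bands quantitated.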

The target in experiment [3] is T1, DNA topoisomerase 1 (Homo sapiens). Briefly: Inhibition of human recombinant DNA topoisomerse 1 using pBR322 as substrate assessed as inhibition of conversion of supercoiled pBR322 to relaxed form at 20 uM after 30 mins by ethidium bromide staining-based electrophoresis analysis. Put shortly:
as §2

In experiment [4] the target is DNA topoisomerase 2-alpha (Homo sapiens) (UniProt P11388). Briefly: Inhibition of human recombinant DNA topoisomerse 2 alpha using pBR322 as substrate assessed as inhibition of conversion of supercoiled pBR322 to relaxed form at 100 uM after 30 mins by ethidium bromide staining-based electrophoresis analysis. Put shortly: (§3)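 Supercoiled pBR322 (200 ng) with 1 unit human topo IIα, 30 min at 30 °C. Buffer: 10 mM Tris-HCl pH 7.9, 50 mM NaCl, 5 mM MgCl2, 1 mM EDTA, 1 mM ATP, 15 μg/mL BSA. Stopped with EDTA. 1% agarose gel at 25 V for 4 h in TAE, ethidium bromide stain, supercoiled DNA quantitated under UV.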
DNA topoisomerase 2-alpha (Homo sapiens), sequence (P11388 whole entry): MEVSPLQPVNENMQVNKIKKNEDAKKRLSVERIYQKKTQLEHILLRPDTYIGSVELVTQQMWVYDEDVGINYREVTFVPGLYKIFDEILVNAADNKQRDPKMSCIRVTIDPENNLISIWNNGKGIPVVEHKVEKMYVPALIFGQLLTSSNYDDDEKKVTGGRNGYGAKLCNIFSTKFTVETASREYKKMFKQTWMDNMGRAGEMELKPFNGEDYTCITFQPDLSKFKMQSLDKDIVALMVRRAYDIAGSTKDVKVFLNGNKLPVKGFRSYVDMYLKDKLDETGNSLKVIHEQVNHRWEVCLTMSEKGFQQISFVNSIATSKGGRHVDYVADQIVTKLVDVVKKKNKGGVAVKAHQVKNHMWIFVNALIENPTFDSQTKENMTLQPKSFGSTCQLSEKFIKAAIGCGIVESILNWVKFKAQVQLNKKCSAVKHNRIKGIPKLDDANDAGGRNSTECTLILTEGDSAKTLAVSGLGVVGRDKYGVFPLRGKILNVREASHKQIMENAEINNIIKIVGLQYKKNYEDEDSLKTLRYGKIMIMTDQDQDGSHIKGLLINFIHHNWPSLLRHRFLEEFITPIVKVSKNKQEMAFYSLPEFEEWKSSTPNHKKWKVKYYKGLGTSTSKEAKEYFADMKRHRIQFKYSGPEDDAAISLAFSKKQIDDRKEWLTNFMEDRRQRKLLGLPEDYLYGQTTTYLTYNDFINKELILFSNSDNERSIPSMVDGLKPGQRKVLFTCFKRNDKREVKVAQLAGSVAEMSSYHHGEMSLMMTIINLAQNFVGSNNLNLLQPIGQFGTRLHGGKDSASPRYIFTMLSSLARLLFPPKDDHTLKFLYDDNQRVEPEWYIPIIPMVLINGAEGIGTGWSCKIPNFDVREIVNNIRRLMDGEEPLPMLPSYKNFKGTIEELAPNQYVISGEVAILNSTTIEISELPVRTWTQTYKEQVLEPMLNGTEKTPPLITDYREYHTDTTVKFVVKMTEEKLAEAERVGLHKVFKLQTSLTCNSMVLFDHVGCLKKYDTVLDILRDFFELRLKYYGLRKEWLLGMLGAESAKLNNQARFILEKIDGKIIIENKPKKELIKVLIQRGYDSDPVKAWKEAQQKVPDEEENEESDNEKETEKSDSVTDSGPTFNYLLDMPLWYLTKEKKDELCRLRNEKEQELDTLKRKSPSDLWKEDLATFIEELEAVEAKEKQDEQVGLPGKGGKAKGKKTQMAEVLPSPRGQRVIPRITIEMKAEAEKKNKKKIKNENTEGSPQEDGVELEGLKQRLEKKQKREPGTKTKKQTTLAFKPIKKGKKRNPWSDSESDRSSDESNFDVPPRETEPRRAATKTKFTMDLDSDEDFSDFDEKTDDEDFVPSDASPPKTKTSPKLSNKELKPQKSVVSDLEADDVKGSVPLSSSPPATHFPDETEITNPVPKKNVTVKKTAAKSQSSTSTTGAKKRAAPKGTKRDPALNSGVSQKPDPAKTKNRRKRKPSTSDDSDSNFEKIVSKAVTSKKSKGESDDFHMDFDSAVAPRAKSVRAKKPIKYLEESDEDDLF

Experiment [5] shares this target. Briefly: Inhibition of human recombinant DNA topoisomerse 2 alpha using pBR322 as substrate assessed as inhibition of conversion of supercoiled pBR322 to relaxed form at 20 uM after 30 mins by ethidium bromide staining-based electrophoresis analysis. The essentials:
as §3

Experiment [6] has as its system HCT-15. Briefly: Cytotoxicity against human HCT15 cells incubated from day 2 to day 4 by CCK8 assay. The experiment is classed as functional, cell-based. The essentials: as §1
For experiment [7], the system named is DU-145. Briefly: Cytotoxicity against human DU145 cells incubated from day 2 to day 4 by CCK8 assay. The experiment is classed as functional, cell-based. The essentials:
as §1

In experiment [8] the test system is HeLa. Briefly: Cytotoxicity against human HeLa cells incubated from day 2 to day 4 by CCK8 assay. The experiment is classed as functional, cell-based. The essentials: as §1

Counter-ions that a name gives are not always drawn. Bounds are passed on as bounds.

In experiment [1], `COc1cc([C@@H]2c3cc4c(cc3[C@@H](O[C@@H]3O[C@@H]5CO[C@@H](C)O[C@H]5[C@H](O)[C@H]3O)[C@H]3COC(=O)[C@H]23)OCO4)cc(OC)c1O` [ETOPOSIDE] returned an IC50 of 0.7 µM.

Consider `c1ccc(-c2cc(-c3ccco3)c3c(n2)-c2ccccc2C3)cc1`, for which the inhibition was found to be 73% in experiment [2], 8.7% in experiment [3], 44.5% in experiment [4] and 25.9% in experiment [5]. Besides, the IC50 came to 11.2 µM in experiment [6], 10.6 µM in experiment [1], 5 µM in experiment [7] and 1.42 µM in experiment [8].

For `Oc1cccc(-c2cc(-c3ccsc3)c3c(n2)-c2ccccc2C3)c1`, the inhibition in experiment [2] is 76.9%; in experiment [3] it was 0%; in experiment [4], 77.2%; in experiment [5], 37%. In addition, the IC50 in experiment [6] is 6.73 µM; in experiment [1], 0.94 µM; in experiment [7] it was 2.3 µM; in experiment [8], 1.74 µM.

Consider `Oc1ccccc1-c1cc(-c2ccco2)c2c(n1)-c1ccccc1C2`, for which the inhibition in experiment [2] was 58.3%; in experiment [3] it was 2.4%; in experiment [4], 11.7%. Also, the IC50 in experiment [6], in experiment [1], in experiment [7] and in experiment [8] was over 50 µM in each case.

Take `c1ccc(-c2cc(-c3ccccn3)c3c(n2)-c2ccccc2C3)cc1`: the inhibition in experiment [2] was 3.6%; in experiment [4], 16.4%. In addition, the IC50 is over 50 µM in experiment [6], 44.5 µM in experiment [1], 13.2 µM in experiment [7] and 18.7 µM in experiment [8].

Take `Oc1cccc(-c2cc(-c3ccco3)c3c(n2)-c2ccccc2C3)c1`: the inhibition stood at 59.7% in experiment [2], 5.5% in experiment [3], 78.2% in experiment [4] and 44.5% in experiment [5]. Further, the IC50 in experiment [6] was determined as 1.59 µM; in experiment [1], 6.74 µM; in experiment [7], 4.38 µM; in experiment [8], 3.66 µM.

Turning to `Oc1ccccc1-c1cc(-c2cccnc2)c2c(n1)-c1ccccc1C2`, the inhibition in experiment [2] stood at 70.9%; in experiment [3], 3.8%; in experiment [4], 3.5%. In addition, the IC50 in experiment [6], in experiment [1], in experiment [7] and in experiment [8] was over 50 µM in each case.

For `CC[C@@]1(O)C(=O)OCc2c1cc1n(c2=O)Cc2cc3ccccc3nc2-1` [CAMPTOTHECIN], the IC50 in experiment [6] stood at 0.52 µM; in experiment [1], 0.31 µM; in experiment [8], 0.41 µM.

On to `Oc1ccc(-c2cc(-c3ccccn3)c3c(n2)-c2ccccc2C3)cc1`, for which the inhibition in experiment [2] came to 61.2%; in experiment [3] it was 4.7%; in experiment [4], 18.2%. Further, the IC50 in experiment [6], in experiment [1], in experiment [7] and in experiment [8] was over 50 µM each time.

`c1ccc(-c2cc(-c3ccncc3)c3c(n2)-c2ccccc2C3)cc1`: in experiment [2], the inhibition stood at 3.3%. For the same compound, the concentration for half-maximal inhibition (IC50) in experiment [6], in experiment [1], in experiment [7] and in experiment [8] was over 50 µM throughout.

Consider `Oc1ccccc1-c1cc(-c2ccccn2)c2c(n1)-c1ccccc1C2`, for which the inhibition is 52.8% in experiment [2], 4.9% in experiment [3] and 9.1% in experiment [4]. Besides, the IC50 in experiment [6], in experiment [1], in experiment [7] and in experiment [8] was over 50 µM in each case.

Take `Oc1ccc(-c2cc(-c3cccnc3)c3c(n2)-c2ccccc2C3)cc1`: the results for the inhibition in experiment [2], in experiment [3] and in experiment [4] were 59.7%, 2.4% and 28.3%, respectively. The concentration for half-maximal inhibition (IC50) in experiment [6], in experiment [1], in experiment [7] and in experiment [8] was over 50 µM in each case.

With `Oc1cccc(-c2cc(-c3cccs3)c3c(n2)-c2ccccc2C3)c1`, the inhibition came out at 55.6% in experiment [2], 0% in experiment [3], 72.2% in experiment [4] and 32% in experiment [5]. For the same compound, the IC50 in experiment [6] came out at 2.32 µM; in experiment [1], 4.07 µM; in experiment [7], 4.38 µM; in experiment [8], 1.47 µM.

In the case of `Oc1ccccc1-c1cc(-c2ccoc2)c2c(n1)-c1ccccc1C2`, the inhibition in experiment [2] worked out at 50.6%; in experiment [3] it was 0.5%; in experiment [4], 51.7%; in experiment [5], 39.2%. Besides, the IC50 in experiment [6], in experiment [1], in experiment [7] and in experiment [8] was over 50 µM in each case.

In experiment [7], `COc1cccc2c1C(=O)c1c(O)c3c(c(O)c1C2=O)C[C@@](O)(C(=O)CO)C[C@@H]3O[C@H]1C[C@H](N)[C@H](O)[C@H](C)O1` [DOXORUBICIN HYDROCHLORIDE] displayed an IC50 of 1.02 µM.

In the case of `Oc1cccc(-c2cc(-c3ccncc3)c3c(n2)-c2ccccc2C3)c1`, the inhibition turned out to be 49.8% in experiment [2], 1.5% in experiment [3] and 8.4% in experiment [4]. Moreover, the half-maximal inhibitory concentration (IC50) in experiment [6], in experiment [1], in experiment [7] and in experiment [8] was over 50 µM throughout.

`c1ccc(-c2cc(-c3cccs3)c3c(n2)-c2ccccc2C3)cc1`: the inhibition in experiment [2] is 3.7%; in experiment [4] it was 16.8%. Also, the IC50 in experiment [6] was over 50 µM; in experiment [1], 26.7 µM; in experiment [7] it was 9.34 µM; in experiment [8], 30.8 µM.

Regarding `Oc1ccccc1-c1cc(-c2ccncc2)c2c(n1)-c1ccccc1C2`, the inhibition in experiment [2] stood at 68.7%; in experiment [3] it was 2.3%; in experiment [4] it was 5.1%. Also, the IC50 was over 50 µM in experiment [6], over 50 µM in experiment [1], 39.6 µM in experiment [7] and over 50 µM in experiment [8].

As for `Oc1ccc(-c2cc(-c3ccncc3)c3c(n2)-c2ccccc2C3)cc1`, the inhibition in experiment [2] came to 72.4%; in experiment [3], 0.7%; in experiment [4] it was 27.1%. Moreover, the IC50 in experiment [6], in experiment [1], in experiment [7] and in experiment [8] was over 50 µM throughout.

Consider `c1ccc(-c2cc(-c3cccnc3)c3c(n2)-c2ccccc2C3)cc1`, for which the inhibition in experiment [2] was 4.1%. Moreover, the half-maximal inhibitory concentration (IC50) in experiment [6], in experiment [1], in experiment [7] and in experiment [8] was over 50 µM in each case.

For the compound `Oc1cccc(-c2cc(-c3ccccn3)c3c(n2)-c2ccccc2C3)c1`, the inhibition came to 5.9% in experiment [2], 48.5% in experiment [4] and 19.7% in experiment [5]. The IC50 in experiment [6] is over 50 µM; in experiment [1], over 50 µM; in experiment [7], over 50 µM; in experiment [8], 3.09 µM.

Turning to `c1ccc(-c2cc(-c3ccoc3)c3c(n2)-c2ccccc2C3)cc1`, the inhibition in experiment [2] was 0%; in experiment [4], 19.6%; in experiment [5] it was 15.1%. Also, the IC50 in experiment [6] amounted to 1.52 µM; in experiment [1] it was 35.3 µM; in experiment [7], 46.5 µM; in experiment [8], 23.8 µM.

Consider `c1ccc(-c2cc(-c3ccsc3)c3c(n2)-c2ccccc2C3)cc1`, for which the inhibition in experiment [2] stood at 3.4%; in experiment [4] it was 16.7%. Further, the concentration for half-maximal inhibition (IC50) in experiment [6] is 31.4 µM; in experiment [1], over 50 µM; in experiment [7] it was 1.62 µM; in experiment [8] it was 29.8 µM.

Usually IC50 stands for the concentration that gives 50% inhibition. Lower therefore signals greater potency in that assay. In general, inhibition refers to the drop in the measured response relative to a control, in per cent.

The record behind these values is ChEMBL document CHEMBL3596197, “Synthesis, topoisomerase I and II inhibitory activity, cytotoxicity, and structure-activity relationship study of 2-phenyl- or hydroxylated 2-phenyl-4-aryl-5H-indeno[1,2-b]pyridines” (Bioorg Med Chem, 2015).
